From PubChem BioAssay
ERAP1 HTS inh = inhibitors of human ERAP1 aminopeptidase. inhibition, % at 10.7 µM. recombinant ERAP1, Leu-AMC fluorescence, 60 min. 0.15% of 340,000 active. Q9NZ08;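 active = mean replicate inhibition of at least 30%, or all replicates individually reaching that 30% level; inactive = mean below 30% and not every replicate reaching it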
DENV2 CPE rescue = inhibitors of DENV2 cytopathic effect | DENV2-infected cells, cytopathic effect rescue, plate reader | CPE inhibition, % at 9.99 µM | 1.7% of 350,000 active | AID 651640; in the data active = CPE inhibition above about 20%, passing the limit was not always enough; inconclusive = no clear call, values can overlap the other calls; tested in BHK-21 cells
SIRT5 inh = sirtuin-5 (human) deacylase inhibition. Q9NXA8. Purified SirT5, succinyl-peptide AMC, trypsin-coupled fluorescence. inhibition, % at 15 µM. 1.1% of 330,000 active. AID 652115; in the data active = inhibition above about 15%; inconclusive = no clear call, values can overlap the other calls
Target sequence (Q9NXA8 whole entry, looked up): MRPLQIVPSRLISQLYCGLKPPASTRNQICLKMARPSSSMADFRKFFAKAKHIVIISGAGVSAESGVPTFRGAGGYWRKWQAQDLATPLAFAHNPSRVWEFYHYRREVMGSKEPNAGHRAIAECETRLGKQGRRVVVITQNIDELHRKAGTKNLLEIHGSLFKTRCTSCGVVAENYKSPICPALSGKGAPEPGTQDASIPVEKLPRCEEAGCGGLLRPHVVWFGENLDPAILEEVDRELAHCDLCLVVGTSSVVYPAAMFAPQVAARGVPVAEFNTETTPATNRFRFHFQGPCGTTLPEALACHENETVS
CAL PDZ FP-1 = blocks peptide binding to human CAL PDZ domain | AID 504414 | inhibition, % at 20 µM | Q9HD26 | purified CAL PDZ, TMR-peptide fluorescence polarization, 1 h | 0.02% of 330,000 active;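 active = highest replicate inhibition of at least 40%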
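Control set: unlabelled peptide and DMSO controls / Material: purified CerCALP PDZ construct / Timing: 1 h incubation at room temperature before polarization reading / Doses: 20 µM, one dose / Detection: fluorescence polarization (mP)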
CAL PDZ FP-2 = CAL PDZ (human) peptide binding inhibition | AID 602252 | inhibition, % at 24.9 µM | 0.92% of 300,000 active | Q9HD26 | purified CAL PDZ, TMR-peptide fluorescence polarization, 1 h;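 active = mean inhibition of at least 30% with at least half of replicates also reaching 30%; inconclusive = no clear call, values can overlap the other calls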
S100A4 MyoIIA = inhibitors of human S100A4 binding to myosin IIA peptide; P26447; S100A4/TAMRA-MyoIIA peptide fluorescence polarization; inhibition, % at 10.7 µM; 0.14% of 360,000 active; AID 652163;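 active = mean inhibition of at least 70% across replicates, with every replicate also reaching that level; inconclusive = mean inhibition reaches 70% but some replicates fall short; inactive = mean inhibition below 70%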
Target sequence (P26447 whole entry, looked up): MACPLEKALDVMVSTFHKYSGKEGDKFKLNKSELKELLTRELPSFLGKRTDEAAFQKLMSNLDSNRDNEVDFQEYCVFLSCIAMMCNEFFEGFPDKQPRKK
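Test system – S100A4 monomer (human) · Compound – single-point compound testing · Schedule – 5 min incubation before reading · Probe or stimulus – TAMRA-labelled myosin IIA heavy-chain peptide probe, 5 nM · Benchmarks – neutral control DMSO, positive control TFP · Medium – Calcium-containing HEPES buffer, pH 7.2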
Numbers stand for hits; - = inactive; ? = inconclusive; . = no result given; ! = a repeat was not active. This is a sample that favours compounds with a hit; in the whole collection about 2.9% have one here.

SMILES | ERAP1 HTS inh | DENV2 CPE rescue | SIRT5 inh | CAL PDZ FP-1 | CAL PDZ FP-2 | S100A4 MyoIIA
Cc1c(Br)ccc(NC(=O)CCN2C(=O)C3C4CCC(C4)C3C2=O)c1C (centres undefined) | . | . | . | - | 32 | .
COc1cccc(CN(c2ccc3c(c2)CCC3)S(=O)(=O)c2ccc(-n3cnnn3)c(OC)c2)c1 | . | . | . | - | 42.4 | .
Clc1ccccc1OCCNc1nc(NCC2CC2)nc2ccsc12 | - | - | 23 | . | . | -
COc1ccc(NC(=O)N(C)C[C@@H]2Oc3ccc(NC(=O)c4ccncc4)cc3CC(=O)N([C@@H](C)CO)C[C@@H]2C)cc1 | - | 28.4 | - | . | . | -
CN(C)CCCNC(=O)C[C@@H]1CC[C@H]2[C@@H](COc3ccc(NS(C)(=O)=O)cc3C(=O)N2C)O1 | . | - | - | . | . | -
Cn1cnc(S(=O)(=O)N2C[C@H](O)COC[C@@H]3O[C@@H](CC(=O)NC4CCCC4)CC[C@H]32)c1 | - | 59 | - | . | . | -
COc1ccc2c3c(n(C)c2c1)[C@@H](CO)N(C(=O)Nc1ccc(F)cc1)CC31CN(C(=O)c2cccnc2)C1 | - | - | - | . | . | -
O=C(Cc1cccnc1)N1CC(=O)N2[C@H](C1)[C@@H](c1ccc(C#CC3CCCC3)cc1)[C@@H]2CO | - | - | - | . | . | -
C[C@@H]1CN([C@@H](C)CO)C(=O)c2cccc(NS(C)(=O)=O)c2O[C@@H]1CN(C)S(=O)(=O)c1ccccc1 | - | - | - | . | . | -
CCOC(=O)C1CCN(c2nc(-c3ccc(C)cc3)nc3ccccc23)CC1 | - | - | - | - | 85 | -
C[C@@H](NC(=O)C[C@H]1CC[C@H]2[C@@H](COC[C@@H](O)CN2C)O1)c1ccccc1 | - | - | - | . | . | -
CC(=O)N(C)C[C@@H]1Oc2ncc(C#CC3(O)CCCC3)cc2C(=O)N([C@H](C)CO)C[C@@H]1C | - | 31 | - | . | . | -
CCCNC(=O)N1CC2(CN(CC3CCOCC3)C2)c2c(n(C)c3cc(OC)ccc23)[C@H]1CO | - | ? | - | . | . | -
COc1ccc(-c2nn(-c3ccccc3)cc2/C=C/C(=O)N2CCOCC2)cc1OC | - | - | - | - | 53 | -
NS(=O)(=O)c1ccc(CCNC(=O)COC(=O)Cc2ccc([N+](=O)[O-])cc2)cc1 | - | - | - | - | 34.1 | -
Cc1ccc(S(=O)(=O)NN2C(=O)/C(=C/c3cccc(F)c3)SC2=S)cc1 | - | - | - | - | 33.1 | -
CSc1ncc(S(=O)(=O)c2ccccc2)c(=O)[nH]1 | - | - | 20 | - | - | -
C[C@@H]1CCCCO[C@H](CN(C)S(C)(=O)=O)[C@@H](C)CN([C@@H](C)CO)C(=O)c2cc(NC(=O)Cc3ccccc3)ccc2O1 | - | - | - | . | . | -
COc1ccc(S(=O)(=O)N(C)C[C@@H]2OCCCC[C@H](C)Oc3ccc(NC(=O)NC(C)C)cc3C(=O)N([C@@H](C)CO)C[C@H]2C)cc1 | - | 49.2 | - | . | . | -
COc1ccc(NC(=O)Nc2ccc3c(c2)C(=O)N([C@@H](C)CO)C[C@H](C)[C@@H](CN(C)S(=O)(=O)c2ccc(F)cc2)OCCCC[C@@H](C)O3)cc1 | - | - | - | . | . | -
Cc1ccccc1NC(=O)COC(=O)C1=COCCO1 | - | - | - | - | - | -
Cc1cc(C(=O)NCC2COc3ccccc3O2)c2ccccc2n1 (centres undefined) | - | - | - | - | 62 | -
CC(C)=C1C(=O)NN(c2cccc(Cl)c2)C1=O | - | ? | . | - | 74 | -
O=C(Nc1ccccc1F)N1CC(=O)N2[C@H](C1)[C@H](c1ccc(C#CC3CCCC3)cc1)[C@@H]2CO | - | - | - | . | . | -
OC[C@@H]1[C@H](c2ccccc2)C2(CN(Cc3ccccc3)C2)N1Cc1ccncc1 | - | - | - | . | . | -
SMILES | ERAP1 HTS inh | DENV2 CPE rescue | SIRT5 inh | CAL PDZ FP-1 | CAL PDZ FP-2 | S100A4 MyoIIA
CCCN1[C@@H]2c3ccc(-c4cccnc4)c(=O)n3C[C@@H]2[C@@H](CO)[C@@H]1C(=O)NCCCN1CCOCC1 | - | ? | - | . | . | -
O=C(C[C@H]1C[C@@H]2c3cc(NC(=O)NC4CCCC4)ccc3O[C@@H]2[C@H](CO)O1)NCC1CC1 | - | - | - | . | . | -
C[C@H](CO)N1C[C@H](C)[C@@H](CN(C)C(=O)NC2CCCCC2)Oc2ccc(NC(=O)C3CC3)cc2C1=O | - | 56! | - | - | - | -
CCCNC(=O)Nc1ccc2c(c1)C(=O)N(C)C[C@@H](OC)[C@H](C)CN(C(=O)C1CCC1)[C@@H](C)CO2 | - | - | - | . | . | -
CNC[C@@H]1Oc2ncc(C#Cc3ccc(OC)c(OC)c3)cc2C(=O)N([C@H](C)CO)C[C@@H]1C | - | - | - | . | . | -
CO[C@@H]1CN(C)C(=O)c2ccc(NC(=O)C3CCOCC3)cc2OC[C@H](C)N(Cc2cccnc2)C[C@@H]1C | - | - | . | . | . | -
COc1cccc(/C=N/NC(=O)c2cnccn2)c1O | - | - | - | - | 90 | -
O=C1c2ccccc2C(=O)c2c(Nc3ccc(CCO)cc3)ccc(O)c21 | - | - | - | . | - | -
Cc1cccc(C)c1OCC(O)Cn1ccnc1C (centres undefined) | - | 40 | - | - | . | -
COc1ccc(CC(=O)OCC(=O)NCc2ccc(F)cc2)cc1 | - | - | - | - | - | -
C/C=C/c1ccc([C@@H]2[C@H](CO)N(C(=O)c3cnccn3)C23CN(C(=O)C2CC2)C3)cc1 | - | 23.6 | - | . | . | -
CC(C)CC(=O)Nc1ccnn1C1CCN(C(=O)c2ccc(Cl)cc2F)CC1 | - | - | - | - | - | -
COc1ccc(NC(=O)CSc2n[nH]c(-c3ccco3)n2)cc1 | - | - | - | - | - | -
CC1CN(CCOc2ccc(F)cc2)CC(C)O1 (centres undefined) | - | - | . | - | 42.1 | -
N#C/C(=C(/O)c1ccc2c(c1)OCO2)c1nc2cc(C(F)(F)F)ccc2s1 | - | - | - | - | 43 | -
N=C1/C(=C/c2ccc(-c3cccc(C(=O)O)c3)o2)C(=O)N=C2SC(CC(=O)N3CCOCC3)=NN12 | - | - | 22 | - | - | -
Cc1ccc(CS(=O)Cc2ccc(C(=O)NCC(C)c3ccccc3)o2)cc1 (centres undefined) | - | - | - | - | 82 | -
COCC(=O)N(C)C[C@@H]1Oc2ncc(C#CC3(O)CCCC3)cc2C(=O)N([C@@H](C)CO)C[C@H]1C | - | 41 | - | . | . | -
CCCCc1cc(=O)oc2c(CN3CCCC3)c(O)c(Cl)cc12 | . | . | . | - | - | .
